# Assay outcomes (PubChem BioAssay)
# Compounds with a hit are over-represented: about 2.3% of the library has one in this group of screens.
# EBV gp42 block: EBV gp42 inhibition; Q1HVG2; Fluorescence polarization binding assay, mP read-out; inhibition, % (tested at 21.74 µM); actives 0.42% (n = 220,000); in the data active means inhibition above about 50%
# Target sequence (Q1HVG2 whole entry, looked up): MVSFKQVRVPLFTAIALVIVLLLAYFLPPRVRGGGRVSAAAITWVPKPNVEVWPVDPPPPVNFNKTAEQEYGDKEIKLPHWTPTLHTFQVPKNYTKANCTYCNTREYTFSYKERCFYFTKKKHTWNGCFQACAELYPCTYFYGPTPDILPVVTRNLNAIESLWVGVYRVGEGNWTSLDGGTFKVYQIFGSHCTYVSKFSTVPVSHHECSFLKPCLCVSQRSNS
# HCV NS3 hel inh: inhibitors of Hepatitis C virus NS3 helicase; NS3 helicase DNA unwinding, Cy5 molecular beacon fluorescence; inhibition, % at 10.9 µM; AID 1800; actives 0.56% (n = 290,000);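 active means inhibition above the mean of all tested compounds plus 3 SD, set per campaign, cut at about 35% in these data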;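 further: 0% = DMSO wells and 100% = thioflavine S control wells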
#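 Assay system: hepatitis C virus NS3 helicase domain fragment enzyme. Also added: annealed dual-labelled DNA beacon duplex, ATP-started. Timing: 1 h reaction at 25 °C, ATP-initiated. Technique: Cy5 fluorescence at 0 and 60 min, beacon hairpin quenching. Evaluation: % inhibition of unwinding. Replication: one well per compound.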
# core dimer inh: HCV core protein dimerization inhibition; inhibition, % at 5 µM; TR-FRET GST/Flag-core106 dimerization, 1536-well; actives 0.33% (n = 300,000); AID 1899;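 active means inhibition above the mean of all tested compounds plus 3 SD, set per screening campaign, cut at about 45% in these data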
#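 Assay system: Tagged HCV core106 pair (GST and Flag) | Buffer or medium: KF-containing HEPES buffer, pH 7.45, DTT, CHAPS, BSA | Also added: Eu donor and XL665 acceptor anti-tag antibodies | Dosing: One concentration, 5 µM, in 0.5% DMSO | Timing: 4 h at 22.5 °C | Technique: TR-FRET 671 and 617 nm emission | Repeats: Singlicate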
# ZTA DNA inh: counter-screen for EBNA-1 inhibitors: inhibitors of Epstein-Barr virus ZTA; AID 2234; P03206; inhibition, % at 11 µM; actives 0.15% (n = 320,000); ZTA-DNA binding, fluorescence polarization; in the data active means inhibition above about 33%
# Target sequence (P03206 whole entry, looked up): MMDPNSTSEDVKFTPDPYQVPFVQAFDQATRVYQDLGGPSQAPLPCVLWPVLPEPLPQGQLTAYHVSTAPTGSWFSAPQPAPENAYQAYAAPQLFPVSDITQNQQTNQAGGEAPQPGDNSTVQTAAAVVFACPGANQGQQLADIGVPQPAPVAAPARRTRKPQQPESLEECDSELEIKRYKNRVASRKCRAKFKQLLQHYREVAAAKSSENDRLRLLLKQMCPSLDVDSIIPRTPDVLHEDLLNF
# GPR7 antag: blocks human GPR7 receptor signaling; AID 1861; actives 1.1% (n = 290,000); GPR7-expressing cells, fluorescence antagonist assay; inhibition, % at 4.4 µM; in the data active means inhibition above about 16%, passing the limit was not always enough;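 further: cells stimulated with the agonist NPW; 0% = agonist with vehicle and 100% = vehicle without agonist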
# EBNA-1 inhibitor: blocks EBNA-1 binding to DNA; actives 0.34% (n = 300,000); EBNA-1 DNA binding, fluorescence polarization; AID 1950; inhibition, % at 14.8 µM; in the data active means inhibition above about 28%
# GPR7 antag cf: human GPR7 antagonism, confirmation assay. shares compounds with GPR7 antag. GPR7-expressing cells, calcium fluorescence antagonist mode. inhibition, % at 4.4 µM. actives 52% (n = 2,400). AID 1952; in the data active means inhibition above about 24%;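 further: stimulated with the GPR7 agonist NPW; 0% = agonist plus vehicle and 100% = vehicle alone without agonist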
# MCHR1 antag: antagonizes human MCHR1, a GPR7 antagonist counter-screen; shares compounds with GPR7 antag; MCHR1-expressing cells, fluorescence antagonist assay; inhibition, % at 4.4 µM; actives 62% (n = 2,400); in the data active means inhibition above about 22%;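 further: 0% = vehicle with agonist and 100% = vehicle without agonist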
# An asterisk follows results filed as active; . = no result given.
SMILES,EBV gp42 block,HCV NS3 hel inh,core dimer inh,ZTA DNA inh,GPR7 antag,EBNA-1 inhibitor,GPR7 antag cf,MCHR1 antag
CC(NC(=O)c1cccc(N(C)C)c1)c1ccc(-n2ccnc2)cc1 (centres undefined),.,0.5,-5.6,2.6,-10.3,-5.7,.,.
CCOc1ccc2ncc(S(=O)(=O)c3ccc(C)cc3)c(N3CCC4(CC3)OCCO4)c2c1,-54.1,-30.0,15.7,-6.8,-15.2,-4.9,.,.
O=C(COc1ccc(Cl)cc1)Nc1ccc2c(c1)C(=O)NC2=O,.,-0.1,-2.3,-22.6,32.6*,-17.4,23.8*,26.8*
O=C(C1COc2ccccc2O1)N1CCc2ccccc2C1 (centres undefined),-15.5,-6.2,-5.2,-4.6,21.2*,4.0,5.5,35.4*
CCCCOc1ccc(Br)cc1/C(C)=N/NC1=NCCN1,-6.0,-44.5,-1.3,14.4,24.1*,1.5,35.6*,60.2*
COc1ccc(N=c2scc(C)n2CCCN2CCCC2=O)cc1,-10.4,-2.6,-7.0,1.0,-6.2,-1.1,.,.
O=C(O)c1ccc(-c2cccc([N+](=O)[O-])c2)o1,4.4,-1.4,-1.5,4.7,-8.5,-7.6,.,.
CN1CCN(c2ccccc2NC(=O)Cc2ccc(Cl)cc2)CC1,-9.6,20.4,-1.3,-17.1,.,-7.7,.,12.0
COc1ccc(-n2c(O)c(C=Nc3ccccc3)c3ccccc3c2=O)cc1,-6.2,9.3,1.8,-6.1,-7.5,3.1,.,.
N=c1c(C(=O)NCCc2ccccc2)cc2c(=O)n3ccccc3nc2n1CCCN1CCOCC1,.,-12.0,2.7,-4.7,36.6*,6.1,34.6*,16.7
O=C(Nc1nc(-c2ccccc2)cs1)c1ccc(S(=O)(=O)N2CCc3ccccc32)cc1,-6.8,-4.9,26.4,12.3,1.8,9.5,.,.
O=C(NCc1cccnc1)c1cc(-c2ccc(Cl)cc2)oc1C(F)(F)F,-19.0,4.1,1.6,-4.7,34.0*,6.5,24.2*,20.0
Cc1ccc(C(C)NC(=O)c2ccncc2)c(C)c1 (centres undefined),.,-0.1,0.4,0.7,-6.1,2.4,.,.
COc1ccccc1C1NC(=O)c2ccccc2O1 (centres undefined),.,12.6,3.3,6.5,-8.1,-5.4,.,.
CCCc1cc(=O)oc2cc(OCC(=O)N3CCC(C(N)=O)CC3)ccc12,.,29.5,0.1,-17.0,22.6*,5.7,10.5,0.5
COc1cccc(CNCCc2c[nH]c3ccccc23)c1OCc1ccccc1,0.1,-65.9,-10.2,-1.6,56.1*,2.8,59.9*,67.2*
Cn1c(Oc2ccccc2NCc2cc(Br)ccc2O)cc(=O)n(C)c1=O,-15.7,0.5,5.9,-3.1,10.3,-3.0,.,.
CCCCNC(=O)C1CCC(CNc2nc(=S)[nH]c3ccccc23)CC1 (centres undefined),0.9,0.0,2.1,6.0,-18.6,2.5,.,.
O=C(Nc1ccccc1)Nc1ccc(Br)c(Cl)c1,-1.4,5.4,5.9,8.5,28.9*,-3.3,49.5*,56.6*
COCCCN(C(=S)NC(=O)C12CC3CC(CC(C3)C1)C2)c1c(N)n(Cc2ccccc2)c(=O)[nH]c1=O,-3.6,3.8,2.2,-3.2,-6.6,-0.3,.,.
COc1ccc(Nc2nnc(-c3ccc(C(=O)NCCO)cc3)c3ccccc23)cc1,.,-3.4,-5.9,-8.0,60.5*,-9.5,1.9,35.9*
CS(=O)(=O)N(Cc1ccc(Cl)cc1)c1ccc(C(=O)N2CCN(c3ccccc3)CC2)cc1,-55.8,-21.3,2.1,2.5,21.3*,4.5,38.4*,46.3*
O=C(O)c1cccc(N2C(=O)c3cc4cccc(Br)c4cc3C2=O)c1,.,14.4,-8.1,-8.8,37.9*,-8.8,0.3,11.3
COc1ccc(CCNC(=O)c2ccc3c(c2)OCCO3)cc1,-11.8,5.4,-1.1,-5.6,27.5*,4.1,-7.4,17.6
O=C(Nc1ccc(Br)cc1)C1CC(O)CN1C(=O)Oc1ccccc1 (centres undefined),.,4.7,-12.5,-9.9,-1.3,2.1,.,.
